Laboratory results reported in ChEMBL document CHEMBL4138140, “Discovery of Mechanism-Based Inactivators for Human Pancreatic Carboxypeptidase A from a Focused Synthetic Library” (ACS Med Chem Lett, 2017).

How the values were obtained:
[1] = molecular target: T1, Carboxypeptidase A1 (Bos taurus, UniProt P00730); test: Inhibition of bovine carboxypeptidase A using N-(4-methoxyphenylazoformyl)-Phe-OH as substrate preincubated for 3 hrs followed by susbtrate addition measured for 15 mins at 30 secs interval
T1 sequence (P00730 whole entry): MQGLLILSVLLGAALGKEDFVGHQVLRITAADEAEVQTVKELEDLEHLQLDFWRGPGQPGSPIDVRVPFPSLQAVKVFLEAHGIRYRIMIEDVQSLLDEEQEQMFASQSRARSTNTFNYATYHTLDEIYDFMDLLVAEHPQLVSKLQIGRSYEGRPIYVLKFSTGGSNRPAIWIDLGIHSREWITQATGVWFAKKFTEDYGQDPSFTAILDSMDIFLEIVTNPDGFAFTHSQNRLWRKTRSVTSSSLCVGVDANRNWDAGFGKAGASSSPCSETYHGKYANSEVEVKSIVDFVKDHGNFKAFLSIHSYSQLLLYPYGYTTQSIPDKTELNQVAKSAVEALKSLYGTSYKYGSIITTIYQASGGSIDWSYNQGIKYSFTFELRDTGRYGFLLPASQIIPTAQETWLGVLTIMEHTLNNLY
How it was run: (§1)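 Compound was pre-incubated with enzyme before the activity assay, either briefly (2 min) or long (3 h), to test for time-dependent inhibition.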

[2] = molecular target: T1, Carboxypeptidase A1; test: Inhibition of bovine carboxypeptidase A using N-(4-methoxyphenylazoformyl)-Phe-OH as substrate preincubated for 2 mins followed by susbtrate addition measured for 15 mins at 30 secs interval; how it was run: as §1
[3] = molecular target: T2, Carboxypeptidase A1 (Homo sapiens) (UniProt P15085); test: (§2) Irreversible inhibition of recombinant human carboxypeptidase A1 expressed in Pichia pastoris using N-(4-methoxyphenylazoformyl)-Phe-OH as substrate measured for 600 secs by double reciprocal plot analysis
T2 sequence (whole entry): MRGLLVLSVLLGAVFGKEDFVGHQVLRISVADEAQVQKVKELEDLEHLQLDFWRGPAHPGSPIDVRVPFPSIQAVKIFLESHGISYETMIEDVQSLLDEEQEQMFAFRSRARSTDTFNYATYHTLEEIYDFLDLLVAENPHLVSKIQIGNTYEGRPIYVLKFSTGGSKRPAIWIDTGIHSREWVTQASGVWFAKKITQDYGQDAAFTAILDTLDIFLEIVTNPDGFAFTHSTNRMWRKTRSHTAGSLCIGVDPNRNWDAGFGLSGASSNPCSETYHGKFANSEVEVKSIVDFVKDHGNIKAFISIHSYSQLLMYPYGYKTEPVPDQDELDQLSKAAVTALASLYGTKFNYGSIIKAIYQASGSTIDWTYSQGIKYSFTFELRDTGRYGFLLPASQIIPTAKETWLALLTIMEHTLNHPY

[4] = molecular target: T3, Carboxypeptidase A1 (Homo sapiens, UniProt P15085); test: as §2; settings: read-out: Ki(app)
T3 sequence (P15085 whole entry): T2 sequence (whole entry)

Compound | IC50 [1] [µM] | IC50 [2] [µM] | Kinact [3] [min⁻¹] | Ki [4] [µM]
CC(C)C[C@H](C(=O)O)[C@@H]1CO1 (racemic) | 33.1 | – | – | –
CC(C)C[C@H](C(=O)O)[C@H]1CO1 (racemic) | 0.57 | – | – | –
CCC[C@H](C(=O)O)[C@@H]1CS1 (racemic) | 0.6 | 31.9 | 0.82 | 294
O=C(O)[C@@H](Cc1ccc(I)cc1)[C@@H]1CO1 (racemic) | 1.04 | 48.3 | 0.6 | 413
O=C(O)[C@@H](CC1CCC1)[C@@H]1CO1 (racemic) | 1.13 | 57.9 | – | –
O=C(O)[C@@H](CC1CC1)[C@@H]1CO1 (racemic) | 11.2 | 276 | – | –
O=C(O)[C@@H](CCc1ccccc1)[C@@H]1CS1 (racemic) | 16.4 | – | – | –
O=C(O)[C@@H](CC1CCC1)[C@H]1CS1 (racemic) | 0.97 | 60 | – | –
O=C(O)[C@@H](Cc1ccc(F)cc1)[C@@H]1CO1 (racemic) | 0.51 | 21.9 | 0.71 | 238
CCC[C@H](C(=O)O)[C@@H]1CO1 (racemic) | 1.13 | 115 | – | –
CC(C)C[C@H](C(=O)O)[C@H]1CS1 (racemic) | 31.9 | – | – | –
O=C(O)[C@@H](CCc1ccccc1)[C@@H]1CO1 (racemic) | 8.25 | – | – | –
O=C(O)[C@@H](CC1CC1)[C@H]1CS1 (racemic) | 1.8 | 174 | – | –
O=C(O)[C@@H](Cc1ccc(F)cc1)[C@H]1CS1 (racemic) | 0.47 | 18.7 | 0.47 | 60.4
O=C(O)[C@@H](Cc1ccc(I)cc1)[C@H]1CS1 (racemic) | 0.96 | 46.3 | 0.69 | 289
CC(C)C[C@H](C(=O)O)[C@@H]1CS1 (racemic) | 0.26 | 14 | 0.52 | 56
